In the library only some 6.3% were active in any assay of this set; here they are far more common.
MT1-MMP txn act – MT1-MMP promoter transcription activation | HT1080 MT1-MMP promoter luciferase reporter, luminescence, overnight; active compounds read high | activation factor at 10 µM | hit rate 0.16% among 86,000;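 active = activation factor of at least 2 for MT1-MMP transcription at 10 µM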
M1 antagonist – antagonists of rat M1 muscarinic receptor; P08482; CHO-M1 cells, Fluo-4 calcium, ACh EC80 antagonist mode; active compounds read low; B-score at 10 µM; hit rate 3.4% among 64,000; AID 628;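 active = calcium fluorescence response, raw or row-and-column corrected B-score, differing from the plate sample mean either way at a set confidence level, mostly lower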
SF-1 act – SF-1 (human) activation; Q13285; CHO-K1 Gal4-SF-1 LBD luciferase reporter; % increase over DMSO SF-1-specific signal; activation, % at 10 µM; hit rate 1.9% among 65,000; AID 522;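 active = activation above the mean activation of all tested compounds plus 3 SD, cut at about 50% in these data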
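Test system: CHO-K1 cells co-transfected with Gal4 DBD–human SF-1 LBD, 5xGal4 luciferase reporter. Quantity: 4,000 cells per well. Compound: 10 µM only. Incubation: compound added 1 h post-seeding, 20 h exposure at 37 °C, 5% CO2. Detection: SteadyLite luciferase luminescence. Replication: one test per compound.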
M1 agonist – M1 muscarinic receptor agonism; CHO-M1 cells, Fluo-4 calcium fluorescence, agonist mode; active compounds read high; hit rate 3% among 64,000; B-score at 10 µM;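 active = fluorescence rise, raw or as B-score row- and column-corrected plate score, outside the 99.7% band of its plate's samples, either direction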
RORa activator – RORA (human) activation. P35398. CHO-K1 Gal4-RORA LBD luciferase reporter, luminescence; percent increase over mock-subtracted basal signal. activation, % at 10 µM. hit rate 1.5% among 65,000. AID 560;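 active = activation above the mean of all tested compounds plus 3 SD, cut at about 49% in these data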;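 also: 0% = DMSO-treated RORA cells and 100% = added signal equal to DMSO minus mock-transfected cells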
Target sequence (P35398 whole entry, looked up, the tested form may be a part): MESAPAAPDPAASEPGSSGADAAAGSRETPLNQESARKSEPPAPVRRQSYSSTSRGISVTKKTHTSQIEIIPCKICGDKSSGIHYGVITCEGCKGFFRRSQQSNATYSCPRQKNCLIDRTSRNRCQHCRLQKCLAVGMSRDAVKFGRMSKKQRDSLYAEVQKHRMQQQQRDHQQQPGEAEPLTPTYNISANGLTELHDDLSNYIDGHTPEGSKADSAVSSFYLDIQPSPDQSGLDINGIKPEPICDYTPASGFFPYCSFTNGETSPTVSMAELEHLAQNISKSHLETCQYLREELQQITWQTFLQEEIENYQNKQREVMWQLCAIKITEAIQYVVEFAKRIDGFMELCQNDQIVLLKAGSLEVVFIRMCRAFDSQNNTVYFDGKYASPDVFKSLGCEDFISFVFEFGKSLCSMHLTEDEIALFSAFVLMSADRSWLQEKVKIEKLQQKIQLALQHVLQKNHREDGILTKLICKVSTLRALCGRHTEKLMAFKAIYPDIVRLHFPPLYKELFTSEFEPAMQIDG
Numbers without * were called inactive; nt = no result given.

SMILES	MT1-MMP txn act	M1 antagonist	SF-1 act	M1 agonist	RORa activator
COc1cc(/C=C2/C(=N)N3C=CSC3=NC2=O)ccc1OCCCOc1cc(C)ccc1C	1.1	nt	nt	nt	nt
COC(=O)[C@@]1(Cc2ccc(OC)cc2)[C@H]2c3cc(C(=O)N4CCCC4)n(CCc4ccc(O)c(OC)c4)c3C[C@H]2CN1C(=O)c1ccccc1	1.1	nt	nt	nt	nt
Cc1cc2occ(CC(=O)NC3=NCCS3)c2cc1C(C)C	1	0.29	-3	-0.56	-23
COCCn1nnnc1C(c1cc2ccc(C)cc2[nH]c1=O)N(Cc1ccco1)Cc1cccs1 (configuration not stated)	1.1	0.028	-3	0.63	-17
O=C(Cc1ccc2cccnc2c1)c1ccc(O)cc1O	1.2	-0.29	39	-1.8	60*
Cc1ccccc1-c1nc2sc3c(c2c(=O)n1N)CCCC3	1.6	nt	nt	nt	nt
CCCn1c(=O)c2ccccc2n2c(SCc3nc4ccccc4s3)nnc12	1.9	0.12	70*	1.8	42
CCN(CC)S(=O)(=O)c1ccc(NC(=O)CC(NC(C)=O)c2ccccc2)cc1 (configuration not stated)	1.1	nt	nt	nt	nt
O=C(Oc1ccc(-c2ccccc2)cc1)N1CCOCC1	1.3	0.27	43	-0.6	61*
O=C1CCCCCN1Cc1nnc(SCc2nc3ccccc3s2)n1-c1ccccn1	1.8	-0.13	79*	0.0047	61*
Cc1ccccc1Cn1cc(S(=O)(=O)CC(=O)N2CCCCC2)c2ccccc21	1.1	0.055	-11	-0.31	8
CCCCNC(=O)Nc1ccnn1C1CCCCC1	1.1	2.4*	5	-0.72	-10
O=C(NCCN1CCN(c2ccccc2)CC1)C1CCN(S(=O)(=O)c2cccc3nonc23)CC1	1	-0.55	6	-0.99	-3
NC(=O)NC(=O)CSc1cccc(C(F)(F)F)c1	1	0.41	-6	-0.28	4
CC(C)C(=O)Nc1cccc(NC(=O)CCN2C(=O)c3ccccc3S2(=O)=O)c1	1.1	1.4*	-12	0.51	-17
CC(C)OC(=O)c1ccc(NC(=O)C2C3CC4OC(=O)C2C4C3)cc1 (configuration not stated)	1.4	-0.14	56*	0.18	30
COc1ccc(CNC(=O)c2noc3c2CCCC3)cc1	1.4	0.32	42	0.72	55*
Cc1c(C(=O)NCc2ccccc2)oc2ccc(S(=O)(=O)N3CCCC3)cc12	1.1	0.52	17	-0.75	-4
Cc1nn2cc(-c3ccc(N)cc3)nc2s1	nt	-0.44	88*	-0.41	22
CC1(C)CN=C(N2CCN(C3=NCC(C)(C)S3)CC2)S1	1.2	-6.3*	-1	0.93	1
Cc1cc(N2CCN(C3CCCC3)CC2)n2nc(C)c(-c3ccccc3)c2n1	1.1	0.025	6	0.078	-30
Nc1nc(-c2ccc3c(c2)CCCC3)cs1	1.2	-0.14	37	-0.37	76*
Cc1cc2c(cc(C(=O)OCC(=O)NCc3cccs3)n2C(C)C)o1	0.6	0.059	12	0.88	57*
CC(=O)NC1Sc2ccccc2N=C1c1ccccc1 (configuration not stated)	1.4	0.69	59*	0.74	42
CC(=O)c1cccc(NC(=O)c2cc(C(C)C)on2)c1	1	0.5	74*	-0.37	55*
SMILES	MT1-MMP txn act	M1 antagonist	SF-1 act	M1 agonist	RORa activator
Cc1ccc2cccc(S(=O)(=O)Nc3ccc4c(c3)OCO4)c2n1	1	0.64	-2	-0.8	-25
CCCCc1ccc(-c2ccc(Br)cc2)nc1	2*	nt	nt	nt	nt
Cc1ccc(CN(C)CCc2ccccn2)cc1	1.3	-1.2	2	-0.18	4
Cn1nc(-c2ccc(C(=O)Nc3cccc(Cl)c3)cc2)c2ccccc2c1=O	1	nt	nt	nt	nt
CC(CN1CCCC1)OC(=O)COc1ccccc1 (configuration not stated)	1.1	1.2	-4	0.84	-16
Cc1ccc(-c2c3c(=O)n(C)c(=O)n(C)c3c3c(C)cc(C)nn23)cc1	1	-13*	-5	9.5*	-3
CCOc1cc(C(=O)NCCOC)ccc1OC	1	-0.15	2	0.05	-25
CC1C(O)=C(c2nc3ccccc3[nH]2)C(=N)N1c1ccccc1 (configuration not stated)	1.7	0.036	54*	-0.09	26
CCCc1cc(=O)n2[nH]c(-c3ccc(C)cc3)cc2n1	1.5	-0.16	26	0.44	79*
Cc1nn2c(-c3ccccc3)nnc2c2ccccc12	1.6	2.1*	33	0.34	34
CCOC(=O)C(C(=O)Nc1ccccc1C)C1CCCCC1 (configuration not stated)	1.3	nt	nt	nt	nt
